Measurements gathered from unrelated publications.
Lines come from different studies, so protocols differ. ≈ marks a conversion by molar mass, not a printed value.
Organism: Pseudomonas aeruginosa

ONCc1cc(F)cc(F)c1 — MIC50 (microbial growth; ATCC15692; 8 h): 150 µg/mL (≈ 943 µM)
COc1cccc(OC)c1C(=O)N[C@@H]1C(=O)N2[C@@H]1SC(C)(C)[C@@H]2C(=O)O — MIC (microbial growth, broth dilution; ATCCBAA2108; drug-resistant strain): > 64 µg/mL
O=C(O)c1cn(C2CC2)c2cc(N3CCNCC3)c(F)cc2c1=O — inhibition zone (microbial growth; K799/61; 1000 µg/mL): 33.5 mm
COC(=O)c1cc(-c2cccc(NC(=O)Nc3cccc(F)c3)c2)on1 — MIC (microbial growth, broth dilution; ATCC27853): > 64 µg/mL
C[C@@H](O)[C@H]1C(=O)N2C(C(=O)O)=C(S[C@@H]3CN[C@H](C(=O)N(C)C)C3)[C@H](C)[C@H]12 — MIC90 (microbial growth; PAO1): 0.25 µg/mL (≈ 0.652 µM)
CCCCCCCCCCCC(=O)OC[C@H]1O[C@@H](n2cc(C)c(=O)[nH]c2=O)C[C@@H]1OC(=O)c1ccc(C(C)(C)C)cc1 — MBC (microbial killing, broth dilution): 16 µg/mL (≈ 27.4 µM)
O=C(Nc1cccc(-c2cc(C(=O)O)no2)c1)Nc1ccc(Cl)c(Cl)c1 — MIC (microbial growth, broth dilution; ATCC27853): > 64 µg/mL
CC1(C)S[C@@H]2[C@H](NC(=O)[C@H](N)c3ccccc3)C(=O)N2[C@H]1C(=O)O — inhibition zone (microbial growth, well diffusion; ATCC27853; 60000 µg/mL): 32 mm
CCCCCCCCCCCC(=O)OC[C@H]1O[C@@H](n2cc(C)c(=O)[nH]c2=O)C[C@@H]1O — MBC (microbial killing, broth dilution): 16 µg/mL (≈ 37.7 µM)
CSc1ccc(/C=C/c2cc(/C=C3\Sc4ccccc4N3CCCN3CCCC3)c3ccccc3[n+]2C)cc1.[I-] — MIC (microbial growth, broth dilution; ATCCBAA2108; drug-resistant strain): 64 µg/mL
